Results reported in ChEMBL document CHEMBL2417369, “Synthesis and evaluation of heteroaryl substituted diazaspirocycles as scaffolds to probe the ATP-binding site of protein kinases” (Bioorg Med Chem, 2013).

Tests used:
[1] = system: Fibroblast growth factor receptor 2 (Homo sapiens), P21802 [N549H]; experiment: Inhibition of FGFR2 N549H mutant (unknown origin) at 30 uM by microfluidic mobility shift assay relative to control
Summary of the method: (§1)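 Single-point screen at 30 µM test compound across a 24-kinase panel in a microfluidic assay format. ATP was set near each enzyme's Km,[ATP]. […] The pan-AGC inhibitor H-89 served as an internal control on every assay plate.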

[2] = system: Tyrosine-protein kinase ABL1 (Homo sapiens), P00519 [Q252H]; experiment: Inhibition of ABL Q252H mutant (unknown origin) at 30 uM by microfluidic mobility shift assay relative to control; format: protein assay; summary of the method: as §1
[3] = biological target: T1, Mitogen-activated protein kinase 13 (Homo sapiens) (UniProt O15264); experiment: Inhibition of p38delta (unknown origin) at 30 uM by microfluidic mobility shift assay relative to control
T1 sequence (whole entry): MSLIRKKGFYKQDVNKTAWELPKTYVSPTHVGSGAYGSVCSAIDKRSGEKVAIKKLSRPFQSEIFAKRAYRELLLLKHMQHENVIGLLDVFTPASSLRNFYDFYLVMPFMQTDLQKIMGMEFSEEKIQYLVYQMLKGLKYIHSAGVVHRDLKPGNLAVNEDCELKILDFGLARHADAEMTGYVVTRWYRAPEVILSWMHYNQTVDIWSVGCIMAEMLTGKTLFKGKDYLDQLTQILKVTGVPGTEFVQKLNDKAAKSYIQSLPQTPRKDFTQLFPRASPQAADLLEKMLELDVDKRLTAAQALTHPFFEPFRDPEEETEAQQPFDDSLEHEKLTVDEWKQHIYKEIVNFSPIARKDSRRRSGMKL
Summary of the method: (§2)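 Single-point screen against a 24-kinase panel in a commercial microfluidic assay format. Compounds were tested at 30 µM, with ATP at approximately the Km,[ATP] of each enzyme. H-89 was included on each assay plate as an internal control.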

[4] = biological target: Serine/threonine-protein kinase MARK2 (Homo sapiens) (UniProt Q7KZI7); experiment: Inhibition of MARK2 (unknown origin) at 30 uM by microfluidic mobility shift assay relative to control; summary of the method: as §1
[5] = biological target: T2, Serine/threonine-protein kinase BRSK2 (Homo sapiens) (UniProt Q8IWQ3); experiment: Inhibition of BRSK2 (unknown origin) at 30 uM by microfluidic mobility shift assay relative to control; summary of the method: as §1
T2 sequence (whole entry): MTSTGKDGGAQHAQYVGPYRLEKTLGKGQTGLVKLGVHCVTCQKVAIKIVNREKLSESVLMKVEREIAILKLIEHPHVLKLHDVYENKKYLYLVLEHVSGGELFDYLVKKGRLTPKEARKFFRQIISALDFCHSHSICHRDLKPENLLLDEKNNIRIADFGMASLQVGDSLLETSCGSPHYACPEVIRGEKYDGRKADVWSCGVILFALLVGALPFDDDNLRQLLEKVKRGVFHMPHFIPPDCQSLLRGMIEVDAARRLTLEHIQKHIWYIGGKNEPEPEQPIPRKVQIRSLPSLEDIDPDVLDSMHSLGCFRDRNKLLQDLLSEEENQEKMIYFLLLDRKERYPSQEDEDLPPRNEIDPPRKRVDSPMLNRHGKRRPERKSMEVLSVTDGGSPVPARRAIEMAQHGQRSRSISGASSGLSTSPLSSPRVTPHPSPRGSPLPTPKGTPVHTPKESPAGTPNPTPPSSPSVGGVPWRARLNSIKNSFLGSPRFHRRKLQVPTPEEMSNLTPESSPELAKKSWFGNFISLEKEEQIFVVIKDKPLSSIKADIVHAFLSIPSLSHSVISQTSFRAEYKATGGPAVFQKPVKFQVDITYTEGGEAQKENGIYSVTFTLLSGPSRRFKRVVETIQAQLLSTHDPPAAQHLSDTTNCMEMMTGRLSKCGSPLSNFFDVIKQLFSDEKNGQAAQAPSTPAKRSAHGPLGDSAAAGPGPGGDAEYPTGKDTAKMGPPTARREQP

[6] = biological target: T3, MAP kinase-activated protein kinase 5 (Homo sapiens) (UniProt Q8IW41); experiment: Inhibition of PRAK (unknown origin) at 30 uM by microfluidic mobility shift assay relative to control; summary of the method: as §2
T3 sequence (whole entry): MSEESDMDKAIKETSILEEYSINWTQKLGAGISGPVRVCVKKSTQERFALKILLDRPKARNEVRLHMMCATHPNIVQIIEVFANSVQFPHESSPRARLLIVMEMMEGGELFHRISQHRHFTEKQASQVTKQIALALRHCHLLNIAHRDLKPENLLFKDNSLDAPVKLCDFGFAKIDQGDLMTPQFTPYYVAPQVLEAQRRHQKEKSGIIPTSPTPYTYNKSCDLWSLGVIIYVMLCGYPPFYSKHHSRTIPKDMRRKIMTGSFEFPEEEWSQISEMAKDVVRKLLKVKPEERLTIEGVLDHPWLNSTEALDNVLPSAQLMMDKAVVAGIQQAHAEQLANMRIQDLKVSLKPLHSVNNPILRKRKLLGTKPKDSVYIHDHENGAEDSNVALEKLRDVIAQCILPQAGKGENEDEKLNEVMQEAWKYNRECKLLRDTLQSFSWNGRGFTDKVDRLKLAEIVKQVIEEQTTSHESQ

[7] = biological target: Ribosomal protein S6 kinase beta-1 (Homo sapiens) (UniProt P23443); experiment: Inhibition of p70S6K (unknown origin) at 30 uM by microfluidic mobility shift assay relative to control; summary of the method: as §2
[8] = biological target: Protein kinase C theta type (Homo sapiens) (UniProt Q04759); experiment: Inhibition of PKCtheta (unknown origin) at 30 uM by microfluidic mobility shift assay relative to control; summary of the method: as §2
[9] = biological target: T4, Serine/threonine-protein kinase Sgk3 (Homo sapiens) (UniProt Q96BR1); experiment: Inhibition of SGK3 (unknown origin) at 30 uM by microfluidic mobility shift assay relative to control; summary of the method: as §2
T4 sequence (whole entry): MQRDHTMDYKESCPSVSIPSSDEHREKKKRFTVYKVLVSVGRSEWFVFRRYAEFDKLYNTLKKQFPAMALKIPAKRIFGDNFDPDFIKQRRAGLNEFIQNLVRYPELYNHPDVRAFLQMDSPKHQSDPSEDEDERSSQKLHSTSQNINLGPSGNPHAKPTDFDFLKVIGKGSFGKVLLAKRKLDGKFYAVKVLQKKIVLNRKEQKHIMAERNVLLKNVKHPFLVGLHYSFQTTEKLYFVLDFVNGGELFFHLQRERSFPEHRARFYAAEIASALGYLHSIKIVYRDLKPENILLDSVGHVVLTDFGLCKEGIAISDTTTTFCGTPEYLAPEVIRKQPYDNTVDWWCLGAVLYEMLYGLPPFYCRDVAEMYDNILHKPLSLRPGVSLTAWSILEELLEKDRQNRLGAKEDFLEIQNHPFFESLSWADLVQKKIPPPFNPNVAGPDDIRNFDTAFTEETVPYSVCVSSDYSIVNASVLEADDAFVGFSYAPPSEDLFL

[10] = biological target: Ribosomal protein S6 kinase alpha-4 (Homo sapiens) (UniProt O75676); experiment: Inhibition of MSK2 (unknown origin) at 30 uM by microfluidic mobility shift assay relative to control; summary of the method: as §1
[11] = biological target: RAF proto-oncogene serine/threonine-protein kinase (Homo sapiens) (UniProt P04049); experiment: Inhibition of c-RAF (unknown origin) at 30 uM by microfluidic mobility shift assay relative to control; summary of the method: as §2
RAF proto-oncogene serine/threonine-protein kinase (Homo sapiens), sequence (P04049 whole entry): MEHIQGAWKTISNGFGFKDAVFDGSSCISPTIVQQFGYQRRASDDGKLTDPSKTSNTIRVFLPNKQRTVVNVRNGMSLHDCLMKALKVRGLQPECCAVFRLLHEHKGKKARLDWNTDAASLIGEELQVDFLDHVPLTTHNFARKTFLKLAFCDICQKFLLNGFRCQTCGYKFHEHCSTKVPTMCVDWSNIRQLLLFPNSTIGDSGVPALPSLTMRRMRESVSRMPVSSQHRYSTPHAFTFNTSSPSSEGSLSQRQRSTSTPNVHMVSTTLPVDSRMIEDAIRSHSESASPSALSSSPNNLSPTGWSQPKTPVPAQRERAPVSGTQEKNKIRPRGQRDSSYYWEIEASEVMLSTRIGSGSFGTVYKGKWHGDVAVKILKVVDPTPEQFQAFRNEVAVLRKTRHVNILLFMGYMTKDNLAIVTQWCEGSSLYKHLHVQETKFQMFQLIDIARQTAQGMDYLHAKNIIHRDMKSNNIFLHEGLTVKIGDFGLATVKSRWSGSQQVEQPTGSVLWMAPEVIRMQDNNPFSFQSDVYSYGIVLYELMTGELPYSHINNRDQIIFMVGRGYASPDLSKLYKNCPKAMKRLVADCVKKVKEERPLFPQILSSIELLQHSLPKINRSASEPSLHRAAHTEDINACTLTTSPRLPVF

Fibroblast growth factor receptor 2 (Homo sapiens), P21802 [N549H], sequence (P21802 whole entry N549H): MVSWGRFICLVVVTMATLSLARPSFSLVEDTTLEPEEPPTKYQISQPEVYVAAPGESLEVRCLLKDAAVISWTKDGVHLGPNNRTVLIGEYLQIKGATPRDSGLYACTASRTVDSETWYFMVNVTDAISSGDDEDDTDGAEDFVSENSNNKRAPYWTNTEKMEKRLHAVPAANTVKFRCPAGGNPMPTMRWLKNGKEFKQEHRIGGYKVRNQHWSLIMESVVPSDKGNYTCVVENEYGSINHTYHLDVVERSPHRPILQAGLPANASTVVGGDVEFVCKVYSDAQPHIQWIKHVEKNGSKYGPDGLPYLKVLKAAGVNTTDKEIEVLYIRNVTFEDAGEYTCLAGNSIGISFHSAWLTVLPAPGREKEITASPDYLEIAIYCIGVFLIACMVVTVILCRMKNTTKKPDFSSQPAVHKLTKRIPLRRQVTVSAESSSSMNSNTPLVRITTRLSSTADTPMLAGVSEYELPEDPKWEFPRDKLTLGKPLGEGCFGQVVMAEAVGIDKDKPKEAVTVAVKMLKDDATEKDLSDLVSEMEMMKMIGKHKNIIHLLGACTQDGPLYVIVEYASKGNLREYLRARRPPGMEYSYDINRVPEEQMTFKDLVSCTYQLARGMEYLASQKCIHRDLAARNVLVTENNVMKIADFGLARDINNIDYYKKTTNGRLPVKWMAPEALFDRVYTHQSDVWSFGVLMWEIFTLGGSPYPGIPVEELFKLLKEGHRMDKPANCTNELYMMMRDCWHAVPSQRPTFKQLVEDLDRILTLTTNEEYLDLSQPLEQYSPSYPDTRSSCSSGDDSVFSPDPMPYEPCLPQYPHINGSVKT
Protein kinase C theta type (Homo sapiens), sequence (Q04759 whole entry, looked up): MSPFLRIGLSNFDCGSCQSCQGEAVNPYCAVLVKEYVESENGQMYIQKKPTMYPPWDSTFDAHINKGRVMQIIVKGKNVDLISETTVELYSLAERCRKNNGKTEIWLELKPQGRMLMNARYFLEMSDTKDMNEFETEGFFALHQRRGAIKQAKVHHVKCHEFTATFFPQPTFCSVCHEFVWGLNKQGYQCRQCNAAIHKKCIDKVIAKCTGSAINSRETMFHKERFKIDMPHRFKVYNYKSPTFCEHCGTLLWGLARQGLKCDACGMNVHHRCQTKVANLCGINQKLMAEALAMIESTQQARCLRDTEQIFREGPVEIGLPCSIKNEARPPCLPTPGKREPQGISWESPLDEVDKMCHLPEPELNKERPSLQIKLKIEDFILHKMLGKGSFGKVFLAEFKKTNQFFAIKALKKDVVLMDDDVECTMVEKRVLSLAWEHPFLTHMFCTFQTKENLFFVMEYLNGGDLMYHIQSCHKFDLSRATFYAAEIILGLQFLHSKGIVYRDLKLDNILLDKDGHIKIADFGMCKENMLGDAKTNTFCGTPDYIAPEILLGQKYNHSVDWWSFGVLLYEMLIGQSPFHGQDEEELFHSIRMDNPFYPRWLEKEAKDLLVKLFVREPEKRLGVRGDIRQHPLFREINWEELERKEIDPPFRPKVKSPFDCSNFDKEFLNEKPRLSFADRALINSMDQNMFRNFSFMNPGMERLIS
Ribosomal protein S6 kinase alpha-4 (Homo sapiens), sequence (O75676 whole entry, looked up): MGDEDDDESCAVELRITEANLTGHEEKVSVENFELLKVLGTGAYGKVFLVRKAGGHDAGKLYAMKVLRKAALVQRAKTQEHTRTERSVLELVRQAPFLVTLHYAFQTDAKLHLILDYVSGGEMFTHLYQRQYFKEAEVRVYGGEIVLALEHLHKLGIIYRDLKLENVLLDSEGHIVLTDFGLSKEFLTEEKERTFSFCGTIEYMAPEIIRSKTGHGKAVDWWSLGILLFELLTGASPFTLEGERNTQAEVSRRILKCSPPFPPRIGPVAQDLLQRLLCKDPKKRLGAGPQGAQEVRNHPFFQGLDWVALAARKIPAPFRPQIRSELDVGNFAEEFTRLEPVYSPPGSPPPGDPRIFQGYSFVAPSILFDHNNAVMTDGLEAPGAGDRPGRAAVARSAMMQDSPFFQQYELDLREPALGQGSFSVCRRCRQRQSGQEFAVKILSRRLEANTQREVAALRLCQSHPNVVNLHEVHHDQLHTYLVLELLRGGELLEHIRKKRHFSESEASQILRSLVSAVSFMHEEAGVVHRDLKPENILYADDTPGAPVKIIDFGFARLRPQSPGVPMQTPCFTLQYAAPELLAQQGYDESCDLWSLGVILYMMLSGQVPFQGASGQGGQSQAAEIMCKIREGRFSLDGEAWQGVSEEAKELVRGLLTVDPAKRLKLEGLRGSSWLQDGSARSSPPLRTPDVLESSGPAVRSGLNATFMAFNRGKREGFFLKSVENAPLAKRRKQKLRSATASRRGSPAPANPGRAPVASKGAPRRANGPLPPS
Serine/threonine-protein kinase MARK2 (Homo sapiens), sequence (Q7KZI7 whole entry): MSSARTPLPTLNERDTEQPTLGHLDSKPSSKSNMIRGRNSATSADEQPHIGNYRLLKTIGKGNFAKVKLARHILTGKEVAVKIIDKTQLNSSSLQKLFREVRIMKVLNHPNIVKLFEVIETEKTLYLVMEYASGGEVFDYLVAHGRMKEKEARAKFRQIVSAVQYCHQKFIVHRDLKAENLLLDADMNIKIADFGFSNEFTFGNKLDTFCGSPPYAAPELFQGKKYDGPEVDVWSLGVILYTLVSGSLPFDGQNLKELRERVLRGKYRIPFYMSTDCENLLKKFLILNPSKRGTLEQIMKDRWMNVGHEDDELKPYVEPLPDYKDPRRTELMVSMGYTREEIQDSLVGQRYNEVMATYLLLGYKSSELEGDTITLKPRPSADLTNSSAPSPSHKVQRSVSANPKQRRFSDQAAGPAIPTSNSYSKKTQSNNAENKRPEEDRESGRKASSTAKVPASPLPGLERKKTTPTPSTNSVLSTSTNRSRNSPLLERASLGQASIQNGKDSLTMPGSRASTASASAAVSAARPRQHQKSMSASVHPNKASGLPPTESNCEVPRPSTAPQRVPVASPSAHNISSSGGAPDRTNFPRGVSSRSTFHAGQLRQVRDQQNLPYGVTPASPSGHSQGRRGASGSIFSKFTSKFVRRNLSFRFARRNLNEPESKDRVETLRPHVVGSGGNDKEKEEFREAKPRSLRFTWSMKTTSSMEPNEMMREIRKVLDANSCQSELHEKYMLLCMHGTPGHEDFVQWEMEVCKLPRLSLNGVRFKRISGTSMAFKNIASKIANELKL
Ribosomal protein S6 kinase beta-1 (Homo sapiens), sequence (P23443 whole entry, looked up): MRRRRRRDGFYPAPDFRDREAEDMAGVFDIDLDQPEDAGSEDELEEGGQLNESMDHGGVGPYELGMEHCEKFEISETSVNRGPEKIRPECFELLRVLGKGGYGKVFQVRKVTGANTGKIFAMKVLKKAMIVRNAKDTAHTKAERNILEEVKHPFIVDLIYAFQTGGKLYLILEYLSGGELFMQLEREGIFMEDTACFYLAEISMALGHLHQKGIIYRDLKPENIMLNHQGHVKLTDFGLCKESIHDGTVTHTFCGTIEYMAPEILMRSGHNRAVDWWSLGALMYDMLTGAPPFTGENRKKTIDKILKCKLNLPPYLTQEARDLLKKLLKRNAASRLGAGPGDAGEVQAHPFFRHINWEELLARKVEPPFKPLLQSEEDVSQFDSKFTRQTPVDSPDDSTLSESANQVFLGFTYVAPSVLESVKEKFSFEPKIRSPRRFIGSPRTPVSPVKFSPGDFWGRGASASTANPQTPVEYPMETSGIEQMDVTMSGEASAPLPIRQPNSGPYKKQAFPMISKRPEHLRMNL

| SMILES | inhibition [1] | inhibition [2] | inhibition [3] | inhibition [4] | inhibition [5] | inhibition [6] | inhibition [7] | inhibition [8] | inhibition [9] | inhibition [10] | inhibition [11] |
| --- | --- | --- | --- | --- | --- | --- | --- | --- | --- | --- | --- |
| c1ccc(C2CCNC3(CCN(c4ncnc5[nH]cnc45)CC3)C2)cc1 (racemic) | 20% | 30% | 7% | 72% | 16% | 14% | 95% | 77% | 95% | 94% | 13% |
| c1ccc(CC2CCC3(CCN(c4ncnc5[nH]cnc45)CC3)NC2)cc1 (racemic) | 15% | 30% | 4% | 47% | 1% | 12% | 47% | 17% | 27% | 52% | 11% |
| c1ccc(CC2CCNC3(CCN(c4ncnc5[nH]cnc45)CC3)C2)cc1 (racemic) | 22% | 12% | 23% | 60% | 0% | 8% | 98% | 75% | 94% | 100% | 15% |
